# Screens deposited in PubChem by several laboratories.
# MEKK2 mut-MEK5: signal of MEK5 binding to mutant human MEKK2 PB1 domain; bead flow cytometry, Alexa488-MEK5 binding to MEKK2 mutant; percent response, % at 10 µM; 0.35% of 290,000 active; AID 1530; in the data active = percent response above about 24%, passing the limit was not always enough
# MEKK3 PB1 HTS: raises or lowers MEK5 binding to the human MEKK3 PB1 domain; bead-based flow cytometry, Alexa488-MEK5 binding to MEKK3; actives lie on both sides; 0 = blocked by unlabeled MEK5, 100 = vehicle; binding response (% of control), % at 10 µM; 1.4% of 290,000 active;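 active = binding response more than 3 SD above or below the average of its plate-row segment, actives on both sides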;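 also: Alexa488 bead fluorescence after subtracting the streptavidin-only scavenger bead signal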
# UBC13 polyUb: blocks human UBC13 polyubiquitin chain formation; AID 485273; inhibition, % at 20 µM; 0.47% of 330,000 active; TR-FRET; in the data active = inhibition above about 45%, passing the limit was not always enough
# Pemphigus Ab inh: human desmoglein-3 autoantibody binding inhibition | P32926 | DSG3-coupled beads, scFv-anti-DSG3-GFP binding, flow cytometry; stronger effect = lower value | binding (percent of control), % at 10 µM | 0.48% of 310,000 active;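 active = binding more than 3 SD below its plate's average and above zero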;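 also: hits lower antibody fragment binding to DSG3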
# Apaf1 inhib: blocks human Apaf-1 apoptosome activity; 0.71% of 330,000 active; O14727; AID 489030; reconstituted apoptosome caspase-3 activity, DEVD-Rh110 fluorescence; inhibition, % at 20 µM; active = inhibition of at least 40% at 20 µM;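 also: plate controls were DMSO wells for no effect and DEVD-CHO caspase inhibitor wells for full effect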
#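 Medium: Hepes buffer, pH 7.5 / System: biochemical Apaf-1 apoptosome reconstitution / Measured by: Rh110 fluorescence, excitation 480 nm, emission 540 nm / Times: compound with Apaf-1, dATP, procaspase-3 30 min, then 50 min reaction, room temperature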
# MEKK2wt PB1 HTS: raises or lowers MEK5 binding to wildtype human MEKK2 PB1 domain | bead flow cytometry, Alexa488-MEK5 binding to MEKK2 WT; actives lie on both sides | binding response (% of control), % at 10 µM | Q9Y2U5 | 1.1% of 290,000 active; in the data active = binding response below about 67% or above about 130%
# The depositor's hits bear a star; · = not tested or not shown; [ ] = another dose, or the depositor's remark. Sampled rows, rich in hits. Any-hit rate of the full collection: about 3.2%.
SMILES,MEKK2 mut-MEK5,MEKK3 PB1 HTS,UBC13 polyUb,Pemphigus Ab inh,Apaf1 inhib,MEKK2wt PB1 HTS
Cc1ccc2oc(-c3ccc(NC(=O)c4ccncc4)cc3O)nc2c1,-13,97,10,96,11,91
CCN(CC)c1ccc(Nc2nc(N3CCOCC3)c3ccccc3n2)cc1,4,102,7,101,30,120
CCCCN1C(=O)C(=O)N(CC(=O)c2cc(C)n(-c3cc(C)on3)c2C)C1=O,·,·,4,103,-1,·
Cc1ccccc1C(=O)N1CCC(C(=O)NN2C(=O)NC3(CCC(C)CC3)C2=O)CC1 (stereo not drawn),·,·,8,102,-8,·
Cc1ccc(NC(=O)CSC(C)C(=O)OCc2cc(=O)oc3cc(O)ccc23)cc1 (stereo not drawn),·,·,·,99,·,·
COc1cc(OC)c(NC(=O)CC2SC(N)=NC2=O)cc1Cl (stereo not drawn),·,·,·,109,·,·
Cc1oc2cc3oc(=O)c(CCC(=O)NCc4ccccn4)c(C)c3cc2c1C,3,102,13,97,9,106
O=C(CCC(=O)NNC(=O)COc1ccc(Br)cc1)NCc1ccccc1,-5,104,3,1.9*,-2,96
CSc1ccccc1C(=O)C1CCCN(C(=O)c2cccc(Cn3cccn3)c2)C1 (stereo not drawn),·,·,·,97,·,·
CC1CN(c2sc(S(C)(=O)=O)nc2S(=O)(=O)c2ccc(Cl)cc2)CC(C)O1 (stereo not drawn),-1,100,0,75*,5,95
CCc1nnc(NC(=O)CSc2ncnc3c2oc2ccccc23)s1,10,103,-20,-17*,-16,103
C/C(=N/NC(=O)c1cc(-c2cccc([N+](=O)[O-])c2)n[nH]1)c1cccc(O)c1,-3,98,8,75*,0,96
O=C1COc2ccc(C(=O)COC(=O)CCCOc3ccccc3)cc2N1,·,·,·,82*,·,·
Cc1cc(-c2nc3ncccc3o2)ccc1NC(=S)NC(=O)C(C)C,-1,104,22,54*,-3,103
COc1ccccc1N1CCN(CCCOc2ccc(F)cc2)CC1,-4,89,-2,·,-11,91
N=c1oc2ccc3ccccc3c2cc1C(N)=S,-10,86,-7,80*,19,78
C/C(CC(=O)N1CCN(C=O)CC1)=N\NC(=O)c1ccc(Cl)cc1,-8,101,0,98,7,94
COc1ccc(C2CC(c3cccs3)=NN2S(C)(=O)=O)cc1 (stereo not drawn),7,100,-4,104,-15,87
CC(=O)Nc1ccc(S(=O)(=O)Nc2ccccn2)cc1,-13,96,-6,101,0,91
C[C@@H]1CN([C@@H](C)CO)S(=O)(=O)c2ccc(Br)cc2O[C@@H]1CN(C)C(=O)C1CC1,·,·,·,84*,·,·
COc1cc(C(=O)NCC2CCCO2)ccc1OCc1ccc(Cl)cc1Cl (stereo not drawn),·,·,-3,81*,28,·
Cc1ccccc1C(=O)Nc1nnc(S(=O)(=O)N2CCCCCC2)s1,-2,102,-13,-6.6*,16,97
N#Cc1ccc(C23CC4(C2)[C@H](CN(CC2CCCCC2)[C@@H]4c2ccccc2)C3c2ccc(C(F)(F)F)cc2)cc1 (stereo partly drawn),10,110,4,·,42*,125
Cc1nc(NS(=O)(=O)c2ccccc2)sc1NC(=O)Nc1ccccc1,-8,94,-4,28*,11,88
O=[N+]([O-])c1c(NCCO)cc(N2CCCCCC2)c2nonc12,16,104,-29,99,9,105
SMILES,MEKK2 mut-MEK5,MEKK3 PB1 HTS,UBC13 polyUb,Pemphigus Ab inh,Apaf1 inhib,MEKK2wt PB1 HTS
O=C(Nc1cccc(C(F)(F)F)c1)Nc1ccon1,3,104,3,106,5,105
Cc1cccc(NC(=O)Cn2cc(C(=O)C3CC3)c3ccccc32)c1C,0,100,0,-14*,10,93
Cc1[nH]c2ccccc2c1C(=O)COC(=O)Cn1c(C)nc2ccccc21,5,106,-1,100,-9,103
C(=N\NC1=Nc2cccc3cccc1c23)/c1ccccn1,1,95,·,97,·,8.0*
O=C(CO)N/N=C/c1cccc(Cl)c1Cl,4,107,2,93,-9,103
Cc1cc(C(=O)N/N=C/c2ccc(-c3cccc(Cl)c3Cl)o2)n[nH]1,-2,98,2,100,6,102
NS(=O)(=O)c1ccc(NC(=O)CCc2ccccc2)cc1,5,105,6,107*,-14,109
COc1c(C=O)cc2c3c1CCCN3CCC2,3,109,6,110,-6,114
COc1cc(OC)c2c(C)cc(=O)oc2c1C(CCN1CCOCC1)c1ccc2c(c1)OCO2 (stereo not drawn),7,106,25,104,35,104
Cc1c(OC(C)C(=O)NCCCn2ccnc2)ccc2c3c(c(=O)oc12)CCC3 (stereo not drawn),1,95,8,98,2,98
Cc1[nH]c2ccc(C(=O)NCCN3CCCCCC3)cc2c1C,20,102,17,116,12,135*
NC(=O)CCN1CCCCC1,-10,98,0,107,-1,91
Cc1c(NC(=O)c2cnc(Cl)c(Cl)c2)c(=O)n(-c2ccccc2)n1C,-19,50*[inhibitor],4,·,7,46*[inhibitor]
COC(=O)C1=C(C)Nc2nnnn2C1c1cc(OC)ccc1OC (stereo not drawn),-1,99,4,100,-1,98
COc1ccc(C(=O)/C(=C/O)N=Nc2ccc(F)cc2)cc1,-6,95,-18,-4.7*,25,89
Cc1ccc(S(=O)(=O)c2nnn3c2nc(NC2CCN(Cc4ccccc4)CC2)c2ccccc23)cc1C,30*,111,18,97,22,176*
COCCNC(=O)C1CC2Cn3c(nc4cc5ccccc5cc43)C2N1C (stereo not drawn),5,79,1,124,-2,79
CCOC(=O)C1(CCOc2ccccc2)CCN(CC(O)CO)CC1 (stereo not drawn),14,108,-6,90*,-53,110
NS(=O)(=O)c1ccc(N=Nc2c[nH]c(=O)c(O)c2)cc1,-6,94,-330,93,74*,92
Cc1ccc(-n2c(N)cc(=O)nc2SCC(=O)NC2CCCCC2)cc1C,4,102,-7,106,-9,108
O=C(CCn1c(=O)[nH]c2ccsc2c1=O)N1CC(=O)N(CCc2ccccc2)C(=O)C1,-9,74*[inhibitor],-4,110,4,81
